Source: ChEMBL document CHEMBL5214982, “Identification and Biochemical Characterization of Pyrrolidinediones as Novel Inhibitors of the Bacterial Enzyme MurA” (J Med Chem, 2022)
Calls of active or inactive are those of the source. The calls are words filed in the database; no cut-off is given here.

What was measured:
[1] = molecular target: UDP-N-acetylglucosamine 1-carboxyvinyltransferase (Escherichia coli K-12) (UniProt P0A749); test: Inhibition of wild type his tagged Escherichia coli K12 MurA at 20 uM using UDP-N-acetylglucosamine as substrate preincubated with substrate for 30 mins prior to compound addition for 15 mins followed by DTT and PEP addition and measured after 30 mins by malachite green based microplate reader analysis relative to control; settings: time 45.0 min
Sequence of UDP-N-acetylglucosamine 1-carboxyvinyltransferase (Escherichia coli K-12) (P0A749 whole entry): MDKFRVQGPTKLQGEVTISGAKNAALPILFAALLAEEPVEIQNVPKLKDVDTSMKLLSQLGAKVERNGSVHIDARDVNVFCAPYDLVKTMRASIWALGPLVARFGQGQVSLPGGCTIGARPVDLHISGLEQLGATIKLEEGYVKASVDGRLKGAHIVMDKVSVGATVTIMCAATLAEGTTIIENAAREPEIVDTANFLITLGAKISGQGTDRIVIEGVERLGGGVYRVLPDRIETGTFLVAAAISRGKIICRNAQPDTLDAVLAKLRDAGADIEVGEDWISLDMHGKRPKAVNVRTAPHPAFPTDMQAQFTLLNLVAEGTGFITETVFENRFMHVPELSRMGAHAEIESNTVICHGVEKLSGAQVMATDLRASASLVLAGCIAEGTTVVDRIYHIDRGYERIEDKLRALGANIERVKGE

[2] = molecular target: UDP-N-acetylglucosamine 1-carboxyvinyltransferase (Escherichia coli K-12, UniProt P0A749); test: Inhibition of wild type his tagged Escherichia coli K12 MurA using UDP-N-acetylglucosamine as substrate […] for 15 mins followed by DTT and PEP addition and measured after 30 mins by malachite green based microplate reader analysis
Sequence of UDP-N-acetylglucosamine 1-carboxyvinyltransferase (P0A749 whole entry): as above

HepG2 = test: Cytotoxicity against human HepG2 cells at upto 100 uM incubated for 24 hrs by MTT assay; format: toxicity, cell-based; settings: hepg2, 24 h
Outline: (§1)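 MRC-5 (20,000/well) or HepG2 (25,000/well) seeded, treated next day for 24 h with eight concentrations up to 100 μM (DMSO solutions). Viability by MTT: medium replaced with 0.5 mg/ml MTT in DMEM, cells lysed in DMSO, absorbance at 560 nm. Three independent experiments.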

MRC5 = test: Cytotoxicity against human MRC5 cells at upto 100 uM incubated for 24 hrs by MTT assay; format: toxicity, cell-based; settings: mrc5, 24 h; outline: as §1
[3] = molecular target: UDP-N-acetylglucosamine 1-carboxyvinyltransferase (Escherichia coli K-12) (UniProt P0A749); test: Inhibition of wild type his tagged Escherichia coli K12 MurA at 2 uM using UDP-N-acetylglucosamine as substrate […] for 15 mins followed by DTT and PEP addition and measured after 30 mins by malachite green based microplate reader analysis relative to control; settings: time 45.0 min
[4] = test system: UDP-N-acetylglucosamine 1-carboxyvinyltransferase (Escherichia coli K-12), P0A749 [C115D]; test: Inhibition of […] his tagged Escherichia coli K12 MurA C115D mutant at 2 uM using UDP-N-acetylglucosamine as substrate in presence of DTT and PEP by microplate reader analysis relative to control; settings: time 45.0 min
Sequence of UDP-N-acetylglucosamine 1-carboxyvinyltransferase (Escherichia coli K-12), P0A749 [C115D] (P0A749 whole entry C115D): as the sequence (P0A749 whole entry) above, with C115D counted along it
Outline: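 His-tagged C115D MurA preincubated directly with compounds (no UNAG preincubation) 15 min rt; fosfomycin and test compound each 2 μM final, 2% DMSO. Master mix added: 150 μM UNAG, 150 μM PEP, 2 mM DTT, 25 mM Tris-HCl pH 7.5; 37 °C 30 min. Malachite green/molybdate stop, A625 after 5 min, no-enzyme background subtracted; three independent experiments.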

[5] = molecular target: UDP-N-acetylglucosamine 1-carboxyvinyltransferase (Escherichia coli K-12) (UniProt P0A749); test: Inhibition of wild type his tagged Escherichia coli K12 MurA at 0.2 uM using UDP-N-acetylglucosamine as substrate preincubated with substrate for 15 mins prior to compound addition for 15 mins followed by DTT and PEP addition by dilution assay
Outline: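 His-tagged WT MurA (30 μg) preincubated with 400 μM UNAG for 15 min, then with inhibitor (10 μM) for another 15 min. Mixture diluted 1:50 into master mix of 150 μM UNAG, 150 μM PEP, 2 mM DTT and 25 mM Tris-HCl pH 7.5 (final), giving 0.2 μM inhibitor; incubated 37°C 30 min. Malachite green/molybdate stop, A625 after 5 min, minus no-enzyme blank; three independent experiments.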

[6] = Stability in human plasma assessed as half life at by HPLC-MS analysis; format: ADME, cell-free
[7] = Stability in human plasma assessed as degradation at measured after 4 hrs by HPLC-MS analysis; format: ADME, cell-free; settings: read-out: Drug degradation
[8] = Stability in human S9 fractions assessed as degradation at measured after 2 hrs by HPLC-MS analysis; format: ADME, subcellular, Liver, S9 fraction; settings: read-out: Drug degradation
[9] = Stability in human S9 fractions assessed as half life at by HPLC-MS analysis; format: ADME, subcellular, Liver, S9 fraction

CCOC(=O)C1=C(O)C(=O)N(c2nc3ccc(C)cc3s2)C1c1ccc(-c2ccccc2)o1 (centres undefined) showed an inhibition [1] of 37%.
Compound CCOC(=O)C1=C(O)C(=O)N(c2nc3ccc(C)cc3s2)C1c1nc2ccccc2s1 (centres undefined) has an inhibition [1] of 12%.
In the case of CCOC(=O)C1=C(O)C(=O)N(c2nc3ccccc3s2)C1c1ccccc1 (centres undefined), the inhibition [1] is reported as 0%.
For CCOC(=O)C1=C(O)C(=O)N(c2nc3ccc(C)cc3s2)C1c1ccc(-c2ccc(Cl)cc2)o1 (centres undefined), the IC50 [2] was 9.9 µM and the inhibition [1] was 75%.
With Cc1ccc2nc(N3C(=O)C(O)=C(C(=O)OCCO)C3c3ccc(-c4ccc(Cl)cc4)o3)sc2c1 (centres undefined) the inhibition [1] was 43%.
For CCOC(=O)C1=C(O)C(=O)N(c2nc3ccccc3s2)C1c1ccc(-c2ccccc2)cc1 (centres undefined), the inhibition [1] was 45%.
For CCOC(=O)C1=C(O)C(=O)N(c2nc3ccc(C)cc3s2)C1c1cccc2ccccc12 (centres undefined), the IC50 [2] was 15 µM and the inhibition [1] was 54%.
In the case of CCOC(=O)C1=C(O)C(=O)N(c2nc3ccc(Cl)cc3s2)C1c1ccc(Cl)cc1 (centres undefined), the inhibition [1] is reported as 34%.
For CCOC(=O)C1=C(O)C(=O)N(c2nc3ccc(Cl)cc3s2)C1c1ccc(-c2ccccc2)cc1 (centres undefined), the IC50 [2] was 5.1 µM, the Activity (HepG2) was “Non-Toxic” and the inhibition [1] was 78%. For the same compound, the Activity (MRC5) was “Non-Toxic”.
With CCOC(=O)C1=C(O)C(=O)N(c2nc3c(Cl)cccc3s2)C1c1ccccc1 (centres undefined) the inhibition [1] was 18%.
CCOC(=O)C1=C(O)C(=O)N(c2nc3ccc(C)cc3s2)C1c1cc(-c2ccccc2)cs1 (centres undefined) gave an IC50 [2] of 9.9 µM and an inhibition [1] of 72%.
Compound CCOC(=O)C1=C(O)C(=O)N(c2nc3ccc(C)cc3s2)C1c1ccccc1-c1cccs1 (centres undefined) has an IC50 [2] of 22 µM and an inhibition [1] of 50%.
Compound C[C@@H]1O[C@@H]1P(=O)(O)O [FOSFOMYCIN] has an IC50 [2] of 5.3 µM, an inhibition [3] of 31% and an inhibition [4] of -4%. For the same compound, the inhibition [1] was 78% and the inhibition [5] was “Active”.
CCCCNc1ccc(C(=O)OCCN(C)C)cc1 [TETRACAINE] gave a t1/2 [6] of 20 min and a metabolised at 4 h [7] of 100%.
For CCOC(=O)C1=C(O)C(=O)N(c2nc3ccc(Oc4ccccc4)cc3s2)C1c1ccccc1 (centres undefined), the IC50 [2] was 17 µM and the inhibition [1] was 53%.
Work on CCOC(=O)C1=C(O)C(=O)N(c2nc3ccc(C)cc3s2)C1c1ccc2cc(O)ccc2c1 (centres undefined) yielded an inhibition [1] of 43%.
In the case of CCOC(=O)C1=C(O)C(=O)N(c2nc3ccc(C)cc3s2)C1c1ccc(-c2ccc(C(F)(F)F)cc2Cl)o1 (centres undefined), the IC50 [2] is reported as 4.8 µM and the inhibition [1] is reported as 94%.
Work on CCOC(=O)C1=C(O)C(=O)N(c2nc3ccc(C)cc3s2)C1c1ccccc1-c1ccccc1 (centres undefined) yielded an IC50 [2] of 17 µM and an inhibition [1] of 57%.
In the case of CCOC(=O)C1=C(O)C(=O)N(c2nc3ccc(C)cc3s2)C1c1ccc(O)cc1 (centres undefined), the inhibition [1] is reported as 23%.
Cc1ccc2nc(N3C(=O)C(O)=C(C(=O)OC(C)(C)C)C3c3ccccc3)sc2c1 (centres undefined) showed an inhibition [1] of 38%.
Work on CCOC(=O)C1=C(O)C(=O)N(c2nc3cc(C)c(C)cc3s2)C1c1ccc(-c2ccccc2)cc1 (centres undefined) yielded an IC50 [2] of 5.8 µM and an inhibition [1] of 85%.
For CC(C)(C)OC(=O)C1=C(O)C(=O)N(c2nc3ccc(Cl)cc3s2)C1c1ccccc1 (centres undefined), the inhibition [1] was 38%.
With CCOC(=O)C1=C(O)C(=O)N(c2nc3ccc(C)cc3s2)C1c1ccc(-c2ccc(Cl)nn2)cc1 (centres undefined) the inhibition [1] was 36%.
In the case of C[C@]12CC[C@H]3[C@@H](CCC4=CC(=O)CC[C@@]43C)[C@@H]1CC[C@@H]2O [TESTOSTERONE], the metabolised at 2 h [8] is reported as 89% and the t1/2 [9] is reported as 5.9 min.
In the case of CCOC(=O)C1=C(O)C(=O)N(c2nc3ccc(OC)cc3s2)C1c1ccc(-c2ccccc2)cc1 (centres undefined), the IC50 [2] is reported as 22 µM and the inhibition [1] is reported as 51%.
CCOC(=O)C1=C(O)C(=O)N(c2nc3c(F)cc(F)cc3s2)C1c1ccc(-c2ccccc2)cc1 (centres undefined) showed an IC50 [2] of 7.5 µM and an inhibition [1] of 76%.
Compound CCOC(=O)C1=C(O)C(=O)N(c2nc3ccc(C)cc3s2)C1c1ccc2ccccc2c1 (centres undefined) has an inhibition [1] of 44%.
In the case of CCOC(=O)C1=C(O)C(=O)N(Cc2ccc(Cl)cc2)C1c1ccc(-c2ccccc2)cc1 (centres undefined), the inhibition [1] is reported as 40%.
Compound CCOC(=O)C1=C(O)C(=O)N(c2nc3ccc(C(F)(F)F)cc3s2)C1c1ccc(-c2ccccc2)cc1 (centres undefined) has an IC50 [2] of 6.1 µM and an inhibition [1] of 70%.
In the case of CCOC(=O)C1=C(O)C(=O)N(c2nc3ccc(Br)cc3s2)C1c1ccc(-c2ccccc2)cc1 (centres undefined), the IC50 [2] is reported as 21 µM and the inhibition [1] is reported as 52%.
CCOC(=O)C1=C(O)C(=O)N(c2nc3ccc(C)cc3s2)C1c1ccc(OC)c2ccccc12 (centres undefined) showed an IC50 [2] of 9.5 µM and an inhibition [1] of 74%.
Compound CCOC(=O)C1=C(O)C(=O)N(c2nc3ccc(C)cc3s2)C1c1ccccc1 (centres undefined) has an inhibition [1] of 26%.
In the case of CCOC(=O)C1=C(O)C(=O)N(c2nc3c(OC)cccc3s2)C1c1ccc(-c2ccccc2)cc1 (centres undefined), the IC50 [2] is reported as 25 µM and the inhibition [1] is reported as 31%.
Compound CCOC(=O)C1=C(O)C(=O)N(c2nc3c(ccc4ccccc43)s2)C1c1ccccc1 (centres undefined) has an inhibition [1] of 36%.
In the case of CCOC(=O)C1=C(O)C(=O)N(c2ccccc2)C1c1ccc(-c2ccccc2)cc1 (centres undefined), the inhibition [1] is reported as 13%.
Cc1cccc2sc(N3C(=O)C(O)=C(C(=O)OC(C)(C)C)C3c3ccccc3)nc12 (centres undefined) showed an IC50 [2] of 11 µM and an inhibition [1] of 67%.
For CCOC(=O)C1=C(O)C(=O)N(c2nc3c(C)cccc3s2)C1c1ccccc1 (centres undefined), the inhibition [1] was 0%.
CCOC(=O)C1=C(O)C(=O)N(c2ccc(Cl)cc2)C1c1ccc(Cl)cc1 (centres undefined) gave an inhibition [1] of 14%.
Compound CCOC(=O)C1=C(O)C(=O)N(c2nc3ccc(Cl)cc3s2)C1c1ccccc1 (centres undefined) has an inhibition [1] of 14%.
In the case of CCOC(=O)C1=C(O)C(=O)N(c2nc3c(s2)CCCC3)C1c1ccccc1 (centres undefined), the inhibition [1] is reported as 14%.
For CCOC(=O)C1=C(O)C(=O)N(c2nc3ccc(C)cc3s2)C1c1cccnc1 (centres undefined), the inhibition [1] was 29%.
CCOC(=O)C1=C(O)C(=O)N(c2nc3c(Cl)cccc3s2)C1c1ccc(-c2ccccc2)cc1 (centres undefined) showed an IC50 [2] of 7 µM and an inhibition [1] of 73%.
With CCOC(=O)C1=C(O)C(=O)N(c2ccc(-c3ccccc3)cc2)C1c1ccccc1 (centres undefined) the inhibition [1] was 19%.
CCOC(=O)C1=C(O)C(=O)N(c2nc3ccc(C)cc3s2)C1c1ccc(-c2ccccc2)cc1 (centres undefined) showed an IC50 [2] of 8.5 µM and an inhibition [1] of 76%.
Compound CCOC(=O)C1=C(O)C(=O)N(c2nc3ccc(C)cc3s2)C1c1ccco1 (centres undefined) has an inhibition [1] of 21%.
COC(=O)C1=C(O)C(=O)N(c2nc3ccc(C)cc3s2)C1c1ccc(-c2ccc(Cl)cc2)o1 (centres undefined) showed an IC50 [2] of 16 µM and an inhibition [1] of 59%.
CCOC(=O)C1=C(O)C(=O)N(c2nc3ccc(C)cc3s2)C1c1cccs1 (centres undefined) gave an inhibition [1] of 14%.
